The text below walks through data of ChEMBL document CHEMBL3421593, “Design, synthesis, and biological evaluation of ring-constrained novobiocin analogues as hsp90 C-terminal inhibitors” (ACS Med Chem Lett, 2015).

The term pIC50 denotes the IC50 on a negative log10 scale, so that one unit is a factor of ten. Lower therefore signals a high IC50.

pIC50: −log10 of the molar value. Calls of active or inactive are those of the source. The calls are words filed in the database; no cut-off is given here.

Series [1] can be described thus: Antiproliferative activity against human SKBR3 cells. It is filed as functional, cell-based. Particulars: SK-BR-3. In a few lines:
(§1)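 Breast cancer lines used were SKBr3 (estrogen receptor negative, Her2 overexpressing) and MCF-7 (estrogen receptor positive). Values are mean ± standard deviation from at least two separate experiments, each performed in triplicate.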

Series [2] relates to MCF7. Kind of series: Antiproliferative activity against human MCF7 cells. It is filed as functional, cell-based. In a few lines:
as §1

For series [3], the target named is T1, Heat shock protein HSP90 (Homo sapiens) (UniProt P07900+P08238). Nature of the series: Inhibition of HSP90 in human MCF7 cells assessed as induction of Akt protein degradation at 5 times antiproliferative IC50 level incubated for 24 hrs by Western blotting method. It is filed as cell-based.
Series [4] concerns the target T1, Heat shock protein HSP90 (Homo sapiens). Nature of the series: Inhibition of HSP90 in human MCF7 cells assessed as induction of Her2 protein degradation at 0.5 times antiproliferative IC50 level incubated for 24 hrs by Western blotting method. It is filed as cell-based. (A western blot detects proteins with antibodies after separation by electrophoresis.)
For series [5] the target is unchanged. Kind of series: Inhibition of HSP90 in human MCF7 cells assessed as induction of Raf1 protein degradation at 0.5 times antiproliferative IC50 level incubated for 24 hrs by Western blotting method. It is filed as cell-based.
Series [6] shares this target. Kind of series: Inhibition of HSP90 in human MCF7 cells assessed as induction of Her2 protein degradation at 5 times antiproliferative IC50 level incubated for 24 hrs by Western blotting method. It is filed as cell-based.
Series [7] has the same target. Nature of the series: Inhibition of HSP90 in human MCF7 cells assessed as induction of Raf1 protein degradation at 5 times antiproliferative IC50 level incubated for 24 hrs by Western blotting method. It is filed as cell-based.
For series [8] the target is unchanged. Kind of series: Inhibition of HSP90 in human MCF7 cells assessed as induction of Akt protein degradation at 0.5 times antiproliferative IC50 level incubated for 24 hrs by Western blotting method. It is filed as cell-based.
The target is the same in series [9]. Nature of the series: Inhibition of HSP90 in human MCF7 cells assessed as induction of Raf1 protein degradation at 0.2 to 10 uM incubated for 24 hrs by Western blotting method. It is filed as cell-based.
Series [10] deals with MCF7. Kind of series: Effect on HSP90 protein expression in human MCF7 cells at 0.2 to 10 uM incubated for 24 hrs by Western blotting method. It is filed as cell-based. To be noted: mcf7, 24 h.
Series [11] deals with T1, Heat shock protein HSP90 (Homo sapiens). Kind of series: Inhibition of HSP90 in human MCF7 cells assessed as induction of Her2 protein degradation at 0.2 to 10 uM incubated for 24 hrs by Western blotting method. It is filed as cell-based.
In series [12] the test system is MCF7. Kind of series: Effect on actin protein expression in human MCF7 cells at 0.2 to 10 uM incubated for 24 hrs by Western blotting method. It is filed as cell-based. To be noted: mcf7, 24 h.
In series [13] the target is T1, Heat shock protein HSP90 (Homo sapiens). Kind of series: Inhibition of HSP90 in human MCF7 cells assessed as induction of Akt protein degradation at 0.2 to 10 uM incubated for 24 hrs by Western blotting method. It is filed as cell-based.

Compound `COc1cccc(-c2cc(C(=O)Nc3cc4cc(OC)c(OC(C)=O)c(C)c4oc3=O)ccc2OC)c1` showed a pIC50 in [1] of 5.22.

On to `COc1cccc(-c2cc(C(=O)Nc3cc4ccc5c(c4oc3=O)NC(=O)C(CCN3CCN(C)CC3)O5)ccc2OC)c1` (stereo unspecified), for which the pIC50 with MCF7 [2] is 5.25; in [1], 5.39.

With `COc1cccc(-c2cc(C(=O)Nc3cc4ccc5c(c4oc3=O)NC(=O)C(CCCNC3CC4CCC3C4)O5)ccc2OC)c1` (stereo unspecified), the values for the pIC50 (in the series on MCF7 [2]; in series [1]) were 5.87 and 5.90, respectively.

Consider `COc1cccc(-c2cc(C(=O)Nc3cc4ccc5c(c4oc3=O)NC(=O)C(CN3CCNCC3)O5)ccc2OC)c1` (stereo unspecified), for which the negative logarithm of the IC50 (pIC50) in the series on MCF7 [2] was 5.28; in series [1] it was 5.24.

As to `COc1cccc(-c2cc(C(=O)Nc3cc4ccc5c(c4oc3=O)NC(=O)C(CCCNC3CCCCC3)O5)ccc2OC)c1` (stereo unspecified), the inhibition result in series [3], in series [4], in series [5], in series [6], in [7] and in series [8] was “Active” throughout. The negative logarithm of the IC50 (pIC50) in the series with MCF7 [2] is 6.46; in [1] it was 6.70.

As for `COc1cccc(-c2cc(C(=O)Nc3cc4ccc5c(c4oc3=O)NC(=O)C(CCN3CCCCC3)O5)ccc2OC)c1` (stereo unspecified), the values for the negative logarithm of the IC50 (pIC50) (in the series with MCF7 [2]; in [1]) were 5.98 and 5.99, respectively.

`COc1cccc(-c2cc(C(=O)Nc3cc4ccc5c(c4oc3=O)NC(=O)C(CCCN3CCN(C)CC3)O5)ccc2OC)c1` (stereo unspecified): the pIC50 in the series on MCF7 [2] was 5.61; in series [1], 5.75.

As for `COc1cccc(-c2cc(C(=O)Nc3cc4ccc5c(c4oc3=O)NC(=O)C(CCNC34C[C@H]6C[C@@H](C3)C[C@@H](C4)C6)O5)ccc2OC)c1` (stereo partly specified), the pIC50 was 5.96 with MCF7 [2] and 6.06 in series [1].

For the compound `COc1cccc(-c2cc(C(=O)Nc3cc4ccc5c(c4oc3=O)NC(=O)C(CCCCN3CCCC3)O5)ccc2OC)c1` (stereo unspecified), the pIC50 in the series with MCF7 [2] is 5.82; in [1], 5.60.

In the case of `COc1cccc(-c2cc(C(=O)Nc3cc4ccc5c(c4oc3=O)NC(=O)C(c3ccccc3)O5)ccc2OC)c1` (stereo unspecified), the pIC50 in the series with MCF7 [2] was < 4.30; in [1] it was 4.32.

Regarding `COc1cccc(-c2cc(C(=O)Nc3cc4ccc5c(c4oc3=O)NC(=O)C(Cc3ccc(C)cc3)O5)ccc2OC)c1` (stereo unspecified), the pIC50 (in the series with MCF7 [2]; in series [1]) was < 4.30 in each case.

As for `COc1cccc(-c2cc(C(=O)Nc3cc4ccc5c(c4oc3=O)NC(=O)C(CCNC3CC4CCC3C4)O5)ccc2OC)c1` (stereo unspecified), the pIC50 in the series on MCF7 [2] was 5.91; in series [1], 6.17.

Turning to `COc1cccc(-c2cc(C(=O)Nc3cc4ccc5c(c4oc3=O)NC(=O)C(CCCN3CCCC3)O5)ccc2OC)c1` (stereo unspecified), the pIC50 was 5.83 in the series on MCF7 [2] and 5.99 in [1].

Consider `COc1cccc(-c2cc(C(=O)Nc3cc4ccc5c(c4oc3=O)NC(=O)C(Cc3ccccc3)O5)ccc2OC)c1` (stereo unspecified), for which the pIC50 is 4.66 in the series on MCF7 [2] and 4.67 in [1].

For `COc1cccc(-c2cc(C(=O)Nc3cc4ccc5c(c4oc3=O)NC(=O)C(CCCN3CCNCC3)O5)ccc2OC)c1` (stereo unspecified), the pIC50 with MCF7 [2] is 4.89; in series [1], 5.04.

With `COc1cccc(-c2cc(C(=O)Nc3cc4ccc5c(c4oc3=O)NC(=O)C(CCNC3CCCCC3)O5)ccc2OC)c1` (stereo unspecified), the values for the pIC50 (with MCF7 [2]; in series [1]) were 5.94 and 6.11, respectively.

In the case of `COc1cccc(-c2cc(C(=O)Nc3cc4ccc5c(c4oc3=O)NC(=O)C(CCN3CCCC3)O5)ccc2OC)c1` (stereo unspecified), the results for the pIC50 (in the series on MCF7 [2]; in [1]) were 5.28 and 5.46, respectively.

As for `COc1cccc(-c2cc(C(=O)Nc3cc4ccc5c(c4oc3=O)NC(=O)C(C(=O)N3CCCC3)O5)ccc2OC)c1` (stereo unspecified), the pIC50 (with MCF7 [2]; in series [1]) was < 4.30 in each case.

Regarding `COc1cccc(-c2cc(C(=O)Nc3cc4ccc(O[C@H]5OC(C)(C)[C@@H](OC)[C@H](O)[C@@H]5O)c(OC)c4oc3=O)ccc2OC)c1`, the pIC50 in the series with MCF7 [2] is 5.05; in series [1] it was 4.86.

`COc1cccc(-c2cc(C(=O)Nc3cc4ccc5c(c4oc3=O)NC(=O)C(CCN3CCNCC3)O5)ccc2OC)c1` (stereo unspecified): the pIC50 with MCF7 [2] is 5.12; in series [1], 5.26.

Turning to `COc1cccc(-c2cc(C(=O)Nc3cc4ccc5c(c4oc3=O)NC(=O)C(CN3CCCC3)O5)ccc2OC)c1` (stereo unspecified), the negative-log IC50 (pIC50) with MCF7 [2] was 4.64; in series [1], 4.82.

On to `COc1ccc(CC2Oc3ccc4cc(NC(=O)c5ccc(OC)c(-c6cccc(OC)c6)c5)c(=O)oc4c3NC2=O)cc1` (stereo unspecified), for which the pIC50 was 5.21 with MCF7 [2] and 5.08 in series [1].

As to `COc1cccc(-c2cc(C(=O)Nc3cc4ccc5c(c4oc3=O)NC(=O)C(CCCN3CCCCC3)O5)ccc2OC)c1` (stereo unspecified), the inhibition entry in series [9], in series [11] and in [13] was “Dose-dependent effect” throughout. Besides, the inhibition entry in series [3], in series [4], in series [5], in series [6], in series [7] and in [8] was “Active” each time. Besides, the Activity entry with MCF7 [10] and in the series with MCF7 [12] was “Non-toxic” throughout. In addition, the pIC50 in the series on MCF7 [2] was 6.07; in series [1], 6.11.

Take `COc1cccc(-c2cc(C(=O)Nc3cc4ccc5c(c4oc3=O)NC(=O)C(CCN(C)C)O5)ccc2OC)c1` (stereo unspecified): the pIC50 with MCF7 [2] was 4.94; in series [1], 5.09.

On to `COc1cccc(-c2cc(C(=O)Nc3cc4ccc5c(c4oc3=O)NC(=O)C(C(N)=O)O5)ccc2OC)c1` (stereo unspecified), for which the results for the pIC50 (in the series with MCF7 [2]; in series [1]) were 4.48 and < 4.30, respectively.

With `COc1cccc(-c2cc(C(=O)Nc3cc4ccc5c(c4oc3=O)NC(=O)C(Cc3ccc(Cl)cc3)O5)ccc2OC)c1` (stereo unspecified), the negative logarithm of the IC50 (pIC50) (in the series on MCF7 [2]; in series [1]) was < 4.30 in each case.

In the case of `COc1cccc(-c2cc(C(=O)Nc3cc4ccc5c(c4oc3=O)NC(=O)C(CCCN[C@]34CC6CC(C[C@@H](C6)C3)C4)O5)ccc2OC)c1` (stereo partly specified), the inhibition entry in series [3], in series [4], in [5], in [6], in series [7] and in series [8] was “Active” throughout. Also, the negative logarithm of the IC50 (pIC50) in the series with MCF7 [2] is 6.14; in series [1], 6.21.

As to `COc1cccc(-c2cc(C(=O)Nc3cc4ccc(OCCN(C)C)c(OC)c4oc3=O)ccc2OC)c1`, in series [1], the pIC50 was 5.70.

As to `COc1cccc(-c2cc(C(=O)Nc3cc4ccc5c(c4oc3=O)NC(=O)C(CCN3CCOCC3)O5)ccc2OC)c1` (stereo unspecified), the negative logarithm of the IC50 (pIC50) in the series with MCF7 [2] was 5.13; in series [1], 5.18.

As for `COc1cccc(-c2cc(C(=O)Nc3cc4ccc5c(c4oc3=O)NC(=O)C(CN3CCN(C(=O)OC(C)(C)C)CC3)O5)ccc2OC)c1` (stereo unspecified), the pIC50 (with MCF7 [2]; in series [1]) was < 4.30 throughout.
